# The RNAGym collection of RNA variant scans (doi:10.1038/s41586-018-0170-7)
# B1: tRNA (parent)
# chain: GUUCCGUUGGCGUAAUGGUAACGCGUCUCCCUCCUAAGGAGAAGACUGCGGGUUCGAGUCCCGUACGGAACG
# Variants of: B1
# Test: yeast fitness, log relative to wild type (ln ratio); higher = fitter; tRNA-Arg(CCU), competitive growth, 37 C, 1 M NaCl
# Procedure, shortened: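 Fitness is the natural log of a genotype's generation count divided by that of the wild type. A combinatorial library of tRNA-Arg(CCU) variants sat on a HIS3 centromeric plasmid in BY4742 lacking the chromosomal gene, from two independent transformations. Pools grew 4 generations in SC-HIS at 30 °C, then ~6.5 generations (~26.5 h) in SC-HIS 1M NaCl at 37 °C, with three outputs per input. Generations came from OD-scaled log2 output/input frequency, inverse-variance weighted across replicates, with variants counted by 125 bp paired-end Illumina sequencing.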
row,Variant,yeast fitness (ln)
1,AGUCCUUUGGCGUAAUGGUAACGCGUCUCCCUCCUAAGGAGACGAUUGCGGGUUCGAGUCCCGUAAGGAUUG [G1A U2G G6U A43C C46U C66A A70U C71U],-0.0885
2,GUUCCGUUGGCGUAAUGGUAACGCGUUUCCCUCCUAAGGAGACGAUUGCGGGUUCGAGUCCCGUAUGGGUUG [C27U A43C C46U C66U A69G A70U C71U],-0.391
3,GCUCCUUUGGCGUAAUGGUAACGCGUUUCCCUCCUAAGGAGACGACUGCGGGUUCGAGUCCCGUAUGGAGUG [U2C G6U C27U A43C C66U A70G C71U],-0.313
4,GCUCCGUUGGCGUAAUGGUAACGCGUUUCCCUCCUAAGGAGAAGACUGCGGGUUCGAGUCCCGUAUGGGUUG [U2C C27U C66U A69G A70U C71U],-0.453
5,AUUCCGUUGGCGUAAUGGUAACGCGUCUCCCUCCUAAGGAGAAGACUGCGGGUUCGAGUCCCGUAAGGAUUG [G1A C66A A70U C71U],-0.144
6,AUUCCUUUGGCGUAAUGGUAACGCGUCUCCCUCCUAAGGAGAAGAUUGCGGGUUCGAGUCCCGUAUGGAAUG [G1A G6U C46U C66U C71U],-0.057
7,GGUCCUUUGGCGUAAUGGUAACGCGUUUCCCUCCUAAGGAGACGACUGCGGGUUCGAGUCCCGUAAGGAAUG [U2G G6U C27U A43C C66A C71U],-0.39
8,GCUCCAUUGGCGUAAUGGUAACGCGUUUCCCUCCUAAGGAGAAGACUGCGGGUUCGAGUCCCGUAUGGGGUG [U2C G6A C27U C66U A69G A70G C71U],-0.0741
9,AGUCCGUUGGCGUAAUGGUAACGCGUCUCCCUCCUAAGGAGAAGAUUGCGGGUUCGAGUCCCGUACGGGUCG [G1A U2G C46U A69G A70U],-0.238
10,GGUCCUUUGGCGUAAUGGUAACGCGUUUCCCUCCUAAGGAGAAGAUUGCGGGUUCGAGUCCCGUAUGGGAUG [U2G G6U C27U C46U C66U A69G C71U],-0.527
11,ACUCCGUUGGCGUAAUGGUAACGCGUCUCCCUCCUAAGGAGAAGACUGCGGGUUCGAGUCCCGUAUGGAUUG [G1A U2C C66U A70U C71U],-0.106
12,GGUCCUUUGGCGUAAUGGUAACGCGUUUCCCUCCUAAGGAGAAGAUUGCGGGUUCGAGUCCCGUACGGAUCG [U2G G6U C27U C46U A70U],-0.176
13,GCUCCAUUGGCGUAAUGGUAACGCGUUUCCCUCCUAAGGAGACGACUGCGGGUUCGAGUCCCGUACGGAAUG [U2C G6A C27U A43C C71U],-0.209
14,GCUCCGUUGGCGUAAUGGUAACGCGUCUCCCUCCUAAGGAGACGAUUGCGGGUUCGAGUCCCGUAAGGAAUG [U2C A43C C46U C66A C71U],-0.1
15,GGUCCUUUGGCGUAAUGGUAACGCGUCUCCCUCCUAAGGAGAAGACUGCGGGUUCGAGUCCCGUAUGGAGUG [U2G G6U C66U A70G C71U],-0.151
16,AUUCCGUUGGCGUAAUGGUAACGCGUUUCCCUCCUAAGGAGAAGACUGCGGGUUCGAGUCCCGUAAGGAAUG [G1A C27U C66A C71U],-0.159
17,AUUCCUUUGGCGUAAUGGUAACGCGUCUCCCUCCUAAGGAGAAGAUUGCGGGUUCGAGUCCCGUAAGGAACG [G1A G6U C46U C66A],-0.0835
18,AUUCCAUUGGCGUAAUGGUAACGCGUCUCCCUCCUAAGGAGACGAUUGCGGGUUCGAGUCCCGUAUGGGUCG [G1A G6A A43C C46U C66U A69G A70U],-0.479
19,AUUCCUUUGGCGUAAUGGUAACGCGUCUCCCUCCUAAGGAGACGACUGCGGGUUCGAGUCCCGUACGGGGUG [G1A G6U A43C A69G A70G C71U],-0.398

row,Variant,yeast fitness (ln)
1,AGUCCAUUGGCGUAAUGGUAACGCGUCUCCCUCCUAAGGAGACGAUUGCGGGUUCGAGUCCCGUAUGGAUCG [G1A U2G G6A A43C C46U C66U A70U],-0.306
2,GGUCCGUUGGCGUAAUGGUAACGCGUCUCCCUCCUAAGGAGACGACUGCGGGUUCGAGUCCCGUACGGAGCG [U2G A43C A70G],-0.182
3,AGUCCGUUGGCGUAAUGGUAACGCGUUUCCCUCCUAAGGAGACGAUUGCGGGUUCGAGUCCCGUAAGGAUCG [G1A U2G C27U A43C C46U C66A A70U],-0.175
4,GUUCCAUUGGCGUAAUGGUAACGCGUCUCCCUCCUAAGGAGACGAUUGCGGGUUCGAGUCCCGUAAGGGUCG [G6A A43C C46U C66A A69G A70U],-0.317
5,GGUCCGUUGGCGUAAUGGUAACGCGUCUCCCUCCUAAGGAGAAGACUGCGGGUUCGAGUCCCGUAAGGAUUG [U2G C66A A70U C71U],-0.0556
6,ACUCCGUUGGCGUAAUGGUAACGCGUUUCCCUCCUAAGGAGACGACUGCGGGUUCGAGUCCCGUACGGAUUG [G1A U2C C27U A43C A70U C71U],-0.175
7,GGUCCUUUGGCGUAAUGGUAACGCGUUUCCCUCCUAAGGAGAAGACUGCGGGUUCGAGUCCCGUAUGGAACG [U2G G6U C27U C66U],-0.233
8,ACUCCUUUGGCGUAAUGGUAACGCGUUUCCCUCCUAAGGAGACGACUGCGGGUUCGAGUCCCGUACGGAACG [G1A U2C G6U C27U A43C],-0.181
9,GCUCCAUUGGCGUAAUGGUAACGCGUCUCCCUCCUAAGGAGAAGAUUGCGGGUUCGAGUCCCGUAAGGAGUG [U2C G6A C46U C66A A70G C71U],-0.142
10,AGUCCAUUGGCGUAAUGGUAACGCGUUUCCCUCCUAAGGAGAAGACUGCGGGUUCGAGUCCCGUACGGAAUG [G1A U2G G6A C27U C71U],-0.263
11,AUUCCUUUGGCGUAAUGGUAACGCGUCUCCCUCCUAAGGAGACGAUUGCGGGUUCGAGUCCCGUACGGAUUG [G1A G6U A43C C46U A70U C71U],-0.297
12,AGUCCUUUGGCGUAAUGGUAACGCGUCUCCCUCCUAAGGAGACGACUGCGGGUUCGAGUCCCGUAAGGAAUG [G1A U2G G6U A43C C66A C71U],-0.265
13,ACUCCGUUGGCGUAAUGGUAACGCGUUUCCCUCCUAAGGAGACGACUGCGGGUUCGAGUCCCGUAUGGAUCG [G1A U2C C27U A43C C66U A70U],-0.179
14,AUUCCAUUGGCGUAAUGGUAACGCGUUUCCCUCCUAAGGAGAAGAUUGCGGGUUCGAGUCCCGUAUGGAAUG [G1A G6A C27U C46U C66U C71U],-0.0279
15,ACUCCAUUGGCGUAAUGGUAACGCGUUUCCCUCCUAAGGAGAAGACUGCGGGUUCGAGUCCCGUACGGAGUG [G1A U2C G6A C27U A70G C71U],-0.273
16,GGUCCAUUGGCGUAAUGGUAACGCGUCUCCCUCCUAAGGAGAAGAUUGCGGGUUCGAGUCCCGUAUGGGUCG [U2G G6A C46U C66U A69G A70U],-0.00305
17,ACUCCUUUGGCGUAAUGGUAACGCGUCUCCCUCCUAAGGAGAAGACUGCGGGUUCGAGUCCCGUAUGGAGCG [G1A U2C G6U C66U A70G],-0.302
18,AUUCCUUUGGCGUAAUGGUAACGCGUCUCCCUCCUAAGGAGACGAUUGCGGGUUCGAGUCCCGUAAGGAGCG [G1A G6U A43C C46U C66A A70G],-0.17
